Results reported in PubChem BioAssay AID809 (SRMLSC, 2007).
Active and inactive are the calls of the source.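 The calls were made as follows: active = EC50 for reversing nicotinamide-shortened yeast lifespan at or below a set limit; inactive = EC50 above that limit.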

System: S. cerevisiae DeaD BB579, nicotinamide rescue growth, OD615 48 h
Experiment: BB579 yeast growth restoration under nicotinamide – S. cerevisiae, yeast lifespan extension project, dose response (AID 809)
Procedure, shortened: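 System: S. cerevisiae DeaD strain BB579 / Medium: Glucose-containing restrictive synthetic medium (CSMM-D), shifted from galactose / Schedule: 4 h pre-incubation, 48 h exposure at 30 °C / Technique: optical density at 615 nm (absorbance) / Read-out: culture growth as lifespan proxy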

Structure (SMILES) | EC50
CC(=O)Oc1ccc(N(C(C)=O)S(=O)(=O)c2ccc(C)c([N+](=O)[O-])c2)cc1 | > 10 µM (inactive)
O=C1CC(c2ccccc2)CC(O)=C1C=NCCN1CCN(C(=O)Cc2ccccc2)CC1 (centres undefined) | 6.72 µM
CCOC(=O)c1ccc2c(c1)n(CCO)c(C)[n+]2CC | > 10 µM (inactive)
CC(C)c1ccc(C2=C(O)c3ccccc3C(=O)C2=O)cc1 | > 10 µM (inactive)
CC1(C)Oc2ccccc2OC1(O)c1ccc2ccccc2n1 (centres undefined) | > 10 µM (inactive)
Cc1ccc(OCC(=O)c2c(O)c3ccccc3oc2=O)cc1C | 8.97 µM
CCn1ccc(C(=O)Nc2ccc(S(=O)(=O)Nc3ccccc3OC)cc2)n1 | > 10 µM (inactive)
CN=C(SCc1cc2c(cc1Cl)OCO2)c1c(O)n(C)c(=O)n(C)c1=O | 6.46 µM
CCc1ccc2c(c1)CCCN2C(=O)c1ccccc1C(=O)O | 9.34 µM
C=CCn1c(-c2ccc(OC)cc2)csc1=Nc1c(C)n(C)n(-c2ccccc2)c1=O | > 10 µM (inactive)
COc1cccc(C2CC3C(=O)C=CC2N3Cc2ccccc2)c1 (centres undefined) | 6.1 µM
O=S(=O)(CCSc1ccccn1)c1nc2ccccc2s1 | 5.84 µM
O=c1cc(O)c2c(=O)n(-c3ccccc3)c3c(c2o1)CCCCC3 | 5.16 µM
CCOC(=O)/C(=C\c1cn(C)c2ccccc12)[N+](=O)[O-] | 3.11 µM
CCC1C/C(=C\c2cccnc2)C(=O)/C(=C/c2cccnc2)C1 (centres undefined) | 3.17 µM
O=c1[nH]c2ccccc2nc1Cc1ccccc1 | > 10 µM (inactive)
O=C(NC(=S)NNC(=O)c1ccccc1O)c1ccco1 | 6.02 µM
CCn1c(/C=N/c2nc3ccccc3n2C)nc2ccccc21 | > 10 µM (inactive)
O=C(Nc1nccs1)c1ccc2c(=O)n3c(nc2c1)CCCCC3 | 7.75 µM
Cc1ccc(C(=O)/C=C\C(=O)c2ccc(C)cc2)cc1 | 9.15 µM
COc1ccc(CN2C(=O)/C(=C/c3ccncc3)SC2=S)cc1 | 6.07 µM
Cc1cc(C=C2C(=O)N(C)C(=S)N(C)C2=O)c(C)n1-c1cccnc1 | > 10 µM (inactive)

Structure (SMILES) | EC50
CCOc1cc(Br)c(Br)c(C=Nc2ccc(NC(C)=O)cc2)c1O | 5.03 µM
Cc1cc(NS(=O)(=O)c2ccc(CC(C)C)cc2)no1 | 6.25 µM
Cc1cc(N=Cc2c(O)ccc3ccccc23)no1 | 5.54 µM
COn1c(SC2CCCCC2)nc2ccccc2c1=O | 1.14 µM
NC(=S)N/N=C/c1coc2cc(Cl)ccc2c1=O | 4.87 µM
O=c1cc(-c2c(F)c(F)c(F)c(F)c2F)oc2c(F)c(F)c(F)c(F)c12 | 5.65 µM
CC1(C)CC(=O)C(C(=O)Cc2ccccc2[N+](=O)[O-])C(=O)C1 | 4.3 µM
CCc1nnc(N2C(=O)c3ccc(Oc4ccc([N+](=O)[O-])cc4)cc3C2=O)s1 | > 10 µM (inactive)
CN(Cc1c(O)ccc2c1oc(=O)c1ccccc12)C1CCCCC1 | > 10 µM (inactive)
COC(=O)C1=C(C(=O)OC)SC(=C2C(=S)C(C)(C)N(C(=O)C(C)C)c3ccccc32)S1 | > 10 µM (inactive)
O=C(NCc1ccc(Cl)cc1)c1ccccc1CCc1ccccc1 | 7.94 µM
CCCC(=O)Nc1ccccc1Sc1ncnc2scc(-c3ccccc3)c12 | > 10 µM (inactive)
CC(=Nc1ccc2c(c1)nc(CO)n2C)C1=C(O)CC(C)(C)CC1=O | > 10 µM (inactive)
CCn1c(/N=C/c2ccccc2NS(=O)(=O)c2ccc(C)cc2)nc2ccccc21 | 3.3 µM
O=C(Cn1nc(Cl)nc1Cl)c1cc2ccccc2oc1=O | > 10 µM (inactive)
COc1cc(/C=C/C(=O)c2c(O)cc(C)oc2=O)cc(OC)c1O | > 10 µM (inactive)
CCCCC(=O)Nc1ccc(C(=O)NNC(=S)NC(=O)c2cccs2)cc1 | 8.39 µM
O=C(NNC1=Nc2cccc3cccc1c23)c1ccccc1Br | > 10 µM (inactive)
O=C(CCc1ccccc1)NCCCN1CCOCC1 | > 10 µM (inactive)
CN1C(=O)NC(c2ccc(O)cc2)C(C(=O)c2cccs2)C1(O)C(F)(F)F (centres undefined) | > 10 µM (inactive)
CCCCCCN1CC(C(=O)OCC)C(=O)C1=O (centres undefined) | 4.74 µM
CC1CCc2cc(F)cc3c(O)c(C(=O)NCc4ccco4)c(=O)n1c23 (centres undefined) | > 10 µM (inactive)

Structure (SMILES) | EC50
CCc1cc2c(=O)c(Oc3ccccc3)c(C)oc2cc1O | > 10 µM (inactive)
O=CN(/C=C1\Sc2ccccc2C1=O)Cc1ccccc1 | 5.73 µM
Cc1cccc(NC(=O)c2c(O)c3cccc4c3n(c2=O)CCC4)n1 | 6.87 µM
COc1cc(/C=C/C(=O)C2C(=O)C=C(C)OC2=O)cc(OC)c1O (centres undefined) | 6.69 µM
O=C1/C(=N/n2cnnc2)c2ccccc2N1Cc1ccccc1 | 9.61 µM
Cc1cc(C)nc(SCc2cc(=O)c(OC(=O)c3ccco3)co2)n1 | > 10 µM (inactive)
CN(C)C=C1C(=O)N(C2CCCCC2)C(=O)N(C2CCCCC2)C1=O | 6.96 µM
CCCC(=Nc1ccccc1OC)C1=C(O)CC(c2ccccc2)CC1=O (centres undefined) | 3.21 µM
O=C(CCl)N1c2ccccc2OCC1c1ccccc1 (centres undefined) | 9.75 µM
O=C(Nc1scc(-c2cccs2)c1C(=O)O)c1cccs1 | 6.7 µM
C=CCn1c(C)cc(C(=O)CSc2nc3ccccc3c(=O)[nH]2)c1C | > 10 µM (inactive)
Cc1ccc2[nH]c3c(c2c1)CC/C(=C/c1ccccc1)C3=O | > 10 µM (inactive)
Cc1nc2c(=O)n(C)c(=O)n(C)c2nc1Cl | 1.72 µM
CN(C)c1ccc(S(=O)(=O)c2ccc(Cl)cc2)cc1 | > 10 µM (inactive)
COc1cccc(CSc2nc3ccccc3cc2C=O)c1 | 8.96 µM
CC(=O)Nc1nc(C)c(Oc2ccccc2)c(=O)[nH]1 | > 10 µM (inactive)
O=C1CC(c2ccccc2)CC(O)=C1C=NCCN1CCN(C(=O)Nc2ccccc2)CC1 (centres undefined) | 6.64 µM
CCOC(=O)CCCNC(=O)COc1ccccc1C#N | > 10 µM (inactive)
O=C1NCC2=C1C(c1ccc(Br)cc1)Nc1ccccc1N2 (centres undefined) | 6.26 µM
O=S1(=O)C=C(Sc2nc3ccccc3s2)c2ccccc21 | > 10 µM (inactive)
CCc1[nH]nc2c1C(c1ccc(Br)s1)C(C#N)=C(N)O2 (centres undefined) | 9.31 µM
CCCC(=Nc1ccc(N)cc1)C1=C(O)C(C(=O)OC)C(C)(C)CC1=O (centres undefined) | 8.85 µM

Structure (SMILES) | EC50
COc1ccc2c3c(cccc13)C(=O)N(O)C2=O | 2.08 µM
Cc1ccc(C(=O)OC2=CC(=O)CC(C)(C)C2)cc1 | 2.94 µM
C=CCN(CC=C)S(=O)(=O)c1ccc2nc(NC(=O)C(C)C)sc2c1 | > 10 µM (inactive)
O=C(/C(=C/c1ccccc1)n1cncn1)c1ccc(Cl)cc1Cl | 1.07 µM
CC(=NCCc1c(C)[nH]c2ccc(C)cc12)C1=C(O)CC(c2ccccc2)CC1=O (centres undefined) | 7.69 µM
CS(=O)(=O)c1nc(-c2ccccc2)cc(C(F)(F)F)n1 | 3.32 µM
Cc1[nH]nc2nc3c(c(OC(=O)c4ccccc4)c12)c(=O)n(C)c(=O)n3C | 1.75 µM
Cc1ccc(N(C)C(=O)Oc2ccc(C(=O)c3ccc(Cl)cc3)cc2)cc1 | > 10 µM (inactive)
COc1ccccc1C(=O)Oc1ccc2c(c1)O/C(=C\c1ccncc1)C2=O | > 10 µM (inactive)
O=C(COc1ccc([N+](=O)[O-])cc1)N(Cc1ccccc1)Cc1ccccc1 | > 10 µM (inactive)
Fc1cccc2sc(Nc3nnc(-c4ccco4)o3)nc12 | 0.24 µM
O=C(/C=C(\O)c1ccc(Cl)cc1)C(=O)NNC(=O)C(O)(c1ccccc1)c1ccccc1 | 2.75 µM
CC(C)Cn1c(=O)c(C(=O)Nc2cnccn2)c(O)c2ccccc21 | 9.1 µM
CCOC(=O)CCS(=O)(=O)c1nc(-c2ccccc2)cc(C(F)(F)F)n1 | 1.13 µM
COc1ccc(C(=O)Nc2ccc(OCc3ccccc3)cc2)cc1[N+](=O)[O-] | > 10 µM (inactive)
C=CCn1c(C)cc(C(=O)COc2ncnc3sccc23)c1C | 9.94 µM
COC(=O)C1=C(C(=O)OC)C(c2ccccc2O)c2sc(=O)[nH]c2S1 (centres undefined) | 5.38 µM
Cc1nc2ccccc2n1-c1ccccc1 | > 10 µM (inactive)
CN(C)CC(C(=O)c1ccccc1)c1ccccc1 (centres undefined) | 6.36 µM
C=C(C(=O)c1ccccc1)C(C)C(=C)C(=O)c1ccccc1 | 4.62 µM
CC(C)c1nnc(NC(=O)c2c(O)c3cccc4c3n(c2=O)CCC4)s1 | 4.31 µM
Cc1c(O)c(S(=O)c2ccccc2)c(=O)n(-c2ccccc2)c1-c1ccccc1 (centres undefined) | 4.32 µM

Structure (SMILES) | EC50
COc1ccc(/C=C(/C(=O)c2ccc(Cl)cc2Cl)n2cncn2)cc1 | 8.48 µM
CCOC(=O)C1=C(C)Nc2nc(=S)[nH]n2C1c1ccc(Cl)cc1 (centres undefined) | 5.46 µM
CCCC[n+]1c(-c2ccc(Cl)cc2Cl)csc1Nc1ccccc1 | > 10 µM (inactive)
CSC1=NSC2=NC(=O)/C(=C\c3cccs3)C(=N)N12 | 3.28 µM
CN1C(=O)C(Cl)(Cl)C(=O)c2ccccc21 | > 10 µM (inactive)
N=c1c2c(-c3ccccc3)c(-c3ccccc3)n(Cc3ccco3)c2ncn1CCCn1ccnc1 | 9.85 µM
COc1ccc(CNC(=O)c2c(O)c3cccc4c3n(c2=O)CCC4)cc1 | > 10 µM (inactive)
C=C(C(=O)c1ccccc1)C(C)CC(=O)c1ccccc1 (centres undefined) | 6.42 µM
CCOC(=O)c1ccccc1N1C(=O)CSC1=S | > 10 µM (inactive)
O=C1CC(c2ccc(F)cc2)CC(O)=C1C=NCCN1CCN(C(=O)Nc2ccccc2)CC1 (centres undefined) | 7.09 µM
Cc1cccc(N2C(=O)C(Oc3ccc(Cl)cc3Cl)C2C=O)c1C (centres undefined) | 6.52 µM
CC1(C)CC(=O)C2=C(C1)OC1=C(C(=O)CC(C)(C)C1)C2c1ccc(O)cc1O | > 10 µM (inactive)
Fc1cccc2sc(Nc3nnc(-c4ccccc4)o3)nc12 | 3.02 µM
Cc1cc(C)c(S(=O)(=O)c2ccccc2)c(OC(=O)c2cc(F)c(F)cc2Cl)n1 | 7.24 µM
Cc1ccc(Oc2nc3ccccc3n3c(C)nnc23)c(C)c1 | > 10 µM (inactive)
O=[N+]([O-])c1cc2oc3c(c2c(C=NCc2ccccc2)c1O)CCCC3 | 2.55 µM
CC[n+]1ccc(C[n+]2ccccc2)c2ccccc21 | > 10 µM (inactive)
O=C(N/N=C/c1cccc(F)c1)c1c(O)c2ccccc2[nH]c1=O | 3.21 µM
Cc1ccc(S(=O)(=O)N[C@@H](Cc2ccccc2)C(=O)CCl)cc1 | 5.97 µM
CCCCCC(=O)N1CCN(CCN=CC2=C(O)CC(c3ccc(OC)c(OC)c3)CC2=O)CC1 (centres undefined) | > 10 µM (inactive)
O=C(N/N=C/c1ccccc1)c1c(O)c2ccccc2[nH]c1=O | 0.58 µM
